Test [1] concerns the target UL44 K60A−P54 interaction (Human cytomegalovirus, UniProt P16790, K60A). The test is described as follows: FP assay of mutant UL44 K60A−P54 interaction. The class given is binding. The note with it: read-out: inhibition of UL44 K60A−P54 interaction.
In test [2] the target is UL44−P54 interaction (Human cytomegalovirus, UniProt P16790). The experiment in a line: FP assay of UL44−P54 interaction. Format: binding. To be noted: IC50, inhibition of P54−UL44 interaction, incubation time 20 min or beyond. In outline:
(§1)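 Fluorescence polarization assays of each protein–peptide pair: UL44–P54 (GST-fused UL44ΔC290 with fluorescently labelled P54), UL42–P30 and PCNA–p21. Test compound was pre-incubated for set times, up to 60 min, before FP was read. Normalized mP relative to the no-inhibitor control was plotted against compound concentration. Error bars are standard errors of the mean.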

In test [3] the target is UL54 (Human cytomegalovirus, UniProt P08546). The test is described as follows: DNA synthesis by UL54 alone, filter binding assay. The class given is biochemical. The method, boiled down:
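Basal DNA synthesis by UL54 alone, without UL44, was measured by filter-binding assay across test compound concentrations. Signal is given relative to no compound, and error bars are standard errors of the mean.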

In test [4] the target is UL44 binding to full-length UL54 (Human cytomegalovirus, UniProt P16790). The experiment in a line: UL54−UL44 interaction assay by biolayer interferometry. In outline: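 Biolayer interferometry measured UL44 binding to full-length UL54 in the presence of test compound. Signal is given relative to binding without compound, and error bars are standard errors of the mean.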
In general terms: In BLI a coated tip is dipped into the sample, and binding shifts an interference pattern.

In test [5] the target is UL42−P30 interaction (Human herpesvirus 1, UniProt P10226). The test is described as follows: FP assay of UL42−P30 interaction. The class given is binding, herpes simplex virus-1. In outline: as §1
The target of test [6] is PCNA−P21 interaction (Homo sapiens, UniProt P12004). The experiment in a line: FP assay of PCNA−P21 interaction. The note with it: incubation up to 60 min, not meaningfully changed. Format: binding. In outline:
as §1

For test [7], the target named is UL54/UL44 DNA polymerase (Human cytomegalovirus, UniProt P16790). The test is described as follows: Long-chain DNA synthesis by UL54−UL44. Format: biochemical. In outline: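 UL54 with UL44 was used to make long-chain DNA products, and their formation was followed across a dose series of test compound, with product lanes compared. Signal is expressed relative to the no-compound reaction, and error bars are standard errors of the mean.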

As usually defined, the inhibition is the change of the read-out against control, counted positive when it falls. For orientation: IC50 means the point on the concentration scale where inhibition reaches its midpoint. A low value points to higher potency.

Sequence of PCNA−P21 interaction (P12004 whole entry): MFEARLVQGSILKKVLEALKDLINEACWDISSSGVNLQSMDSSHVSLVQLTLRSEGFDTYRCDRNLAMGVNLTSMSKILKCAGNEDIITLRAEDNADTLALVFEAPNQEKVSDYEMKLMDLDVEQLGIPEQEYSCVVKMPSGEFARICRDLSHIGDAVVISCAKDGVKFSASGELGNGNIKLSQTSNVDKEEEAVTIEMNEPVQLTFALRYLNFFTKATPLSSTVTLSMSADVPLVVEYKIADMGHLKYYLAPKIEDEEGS

Take `CSc1scc2c1C(=O)C(=CN(C)C)CC2` [SGM8]: the inhibition at 20 µM in test [1] was less than 50%. Besides, the IC50 in test [2] is 2000 nM; in test [3], greater than 100 µM; in test [4], 4.5 µM; in test [5], roughly 20 µM; in test [7], 3.2 µM. In addition, in test [5] (incubation time extended to 60 min), the “change of inhibition of P30−UL42 interaction on longer incubation” value is “only slightly increased”. For the same molecule, in test [6], the “inhibition of P21−PCNA interaction” value is on record as “very weak inhibition”.

For the origin of these results see article PMC5480311 (ACS infectious diseases, 2016).
